Nine compounds from ChEMBL document CHEMBL4177623, “Concise syntheses and HCV NS5B polymerase inhibition of (2'R)-3 and (2'S)-2'-ethynyluridine-10 and related nucleosides” (Bioorg Med Chem Lett, 2017) can be followed below.

Test [1] concerns the target RNA-directed RNA polymerase (Hepacivirus hominis, UniProt O39930). As to the kind of experiment: Inhibition of wild-type HCV genotype 1b BK NS5B Cdelta55 RNA dependent RNA polymerase using RNA as substrate after 1 hr in presence of NTPs by [33P]-CTP based topcount assay. More on the design: species or system Hepatitis C virus (isolate BK).
For another test, the system named is Hepatitis C virus. Nature of the test: Antiviral activity against HCV genotype 1b Con1 infected in replicon cells after 3 days by real-time PCR analysis. Format: functional, organism-based, Hepacivirus hominis. The following applies: isolate Con1, 72 h. The procedure, abridged:
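Con1 genotype 1b replicon cells plated at 5000/well one day before dosing; inhibitor added from DMSO in 10 serial twofold dilutions, triplicate, final 0.5% DMSO, 10% FBS. Harvest 3 days post-dose; replicon RNA measured by real-time RT-PCR (Taqman) normalised to GAPDH RNA; EC50 derived.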
(In general: Replicon systems follow genome replication, usually without infectious particles.)

As usually defined, the IC50 is the point on the concentration scale where inhibition reaches its midpoint. A word on the EC50: it is the concentration that produces a half-maximal response. Read a high EC50 as weaker potency.

RNA-directed RNA polymerase, sequence (O39930 whole entry): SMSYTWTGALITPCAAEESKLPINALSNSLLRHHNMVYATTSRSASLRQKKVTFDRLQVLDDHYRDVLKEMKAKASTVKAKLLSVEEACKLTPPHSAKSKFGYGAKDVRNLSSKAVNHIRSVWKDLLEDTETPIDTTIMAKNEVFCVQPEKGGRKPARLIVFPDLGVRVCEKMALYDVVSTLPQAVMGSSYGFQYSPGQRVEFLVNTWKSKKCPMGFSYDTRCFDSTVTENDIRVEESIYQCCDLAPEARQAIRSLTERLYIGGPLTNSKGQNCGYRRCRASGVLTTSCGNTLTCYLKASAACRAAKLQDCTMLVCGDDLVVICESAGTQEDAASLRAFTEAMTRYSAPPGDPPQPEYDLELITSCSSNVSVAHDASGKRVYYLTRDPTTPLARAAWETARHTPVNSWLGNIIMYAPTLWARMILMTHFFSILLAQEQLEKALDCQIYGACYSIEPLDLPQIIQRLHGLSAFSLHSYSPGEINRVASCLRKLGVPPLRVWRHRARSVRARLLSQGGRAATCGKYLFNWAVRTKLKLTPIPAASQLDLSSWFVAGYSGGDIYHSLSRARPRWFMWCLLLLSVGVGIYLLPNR

For the compound `CC#C[C@@]1(O)[C@H](O)[C@@H](COP(=O)(O)OP(=O)(O)OP(=O)(O)O)O[C@H]1n1ccc(=O)[nH]c1=O`, the IC50 in test [1] came out at 0.16 µM.
As for `CC#C[C@@]1(F)[C@H](O)[C@@H](CO)O[C@H]1n1ccc(=O)[nH]c1=O`, the EC50 in the test with Hepatitis C virus is over 100 µM.
In the case of `C#C[C@@]1(O)[C@H](O)[C@@H](CO)O[C@H]1n1ccc(=O)[nH]c1=O`, the EC50 in the test with Hepatitis C virus is over 100 µM.
On the same count and under the same terms, next, `CC#C[C@@]1(O)[C@H](O)[C@@H](CO)O[C@H]1n1ccc(=O)[nH]c1=O`: over 100 µM.
As for `CC#C[C@@]1(F)[C@H](O)[C@@H](COP(=O)(O)OP(=O)(O)OP(=O)(O)O)O[C@H]1n1ccc(=O)[nH]c1=O`, in test [1], the IC50 was 9.9 µM.
With `C#C[C@]1(O)[C@H](O)[C@@H](COP(=O)(O)OP(=O)(O)OP(=O)(O)O)O[C@H]1n1ccc(=O)[nH]c1=O`, in test [1], the IC50 was determined as 54 µM.
With `CCCCCCN(C)C.CCCCCCN(C)C.CCCCCCN(C)C.CCCCCCN(C)C.C[C@@]1(F)[C@H](O)[C@@H](COP(=O)(O)OP(=O)(O)OP(=O)(O)O)O[C@H]1n1ccc(=O)[nH]c1=O`, in test [1], the IC50 is 1.1 µM.
For the compound `C#C[C@@]1(O)[C@H](O)[C@@H](COP(=O)(O)OP(=O)(O)OP(=O)(O)O)O[C@H]1n1ccc(=O)[nH]c1=O`, in test [1], the IC50 worked out at 0.09 µM.
The same measure, in the same setting: next, `C#C[C@@]1(F)[C@H](O)[C@@H](COP(=O)(O)OP(=O)(O)OP(=O)(O)O)O[C@H]1n1ccc(=O)[nH]c1=O`: 3.6 µM.
